Screens as filed in PubChem.
CHT PAM – allosterically activates the human high affinity choline transporter | CHT-expressing cells, membrane potential dye, choline EC20; active compounds read high; LV-AA mutant CHT in HEK293 cells | Q9GZV3 | 0.49% of 310,000 active | B-score at 10 µM;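 active means initial fluorescence not abnormally high and integrated response B-score, plate-corrected, over 3 SD above library mean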
Lipid droplet – hepatic lipid droplet formation modulation. 0.4% of 240,000 active. inhibition, % at 6.5 µM. AID 1656. AML12 mouse hepatocytes, oleate lipid droplets, BODIPY imaging;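 active means lipid droplet intensity inhibited by at least 50%, with more than 500 cells counted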
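Assay system: AML12 hepatocytes (mouse); Probe or stimulus: oleic acid at 100 µM to induce lipid droplet formation; Dosing: compound at 6.5 µM only; Schedule: compound with oleate, overnight; Detection: fluorescence imaging, 20x objective, two fields per well; Measure: % inhibition of lipid droplet signal.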
HSF1 inhib – HSF1 inhibition. 0.77% of 300,000 active. AID 2098. activity change, negative = inhibition, % at 7.5 µM (by protocol). NIH3T3-HGL HSE-luciferase, MG132-induced, luminescence 8 h; active compounds read low;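 active means more than half of replicate wells show activity change below -50%, luminescence cut by over half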;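 further: luciferase reports HSF-1 transcriptional activity via heat shock element; 0% = median of DMSO wells and -100% = zero luminescence signal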
CHT inh – inhibits the human high affinity choline transporter; Q9GZV3; CHT-expressing cells, membrane potential dye, choline response; active compounds read low; B-score at 10 µM; 0.86% of 310,000 active; AID 488975;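 active means B-score over 3 SD under the library average, and starting fluorescence ratio not unusually high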;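 further: choline stimulus applied at its EC90 after an EC20 pre-addition; B-score computed on integrated fluorescence ratio after choline addition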
PHOSPHO1 inh – inhibitors of human PHOSPHO1 phosphatase; Q8TCT1; recombinant PHOSPHO1, absorbance phosphatase assay; inhibition, % at 13.3 µM; 1.1% of 290,000 active; AID 1565; in the data active means inhibition above about 60%
Target sequence (Q8TCT1 whole entry, looked up): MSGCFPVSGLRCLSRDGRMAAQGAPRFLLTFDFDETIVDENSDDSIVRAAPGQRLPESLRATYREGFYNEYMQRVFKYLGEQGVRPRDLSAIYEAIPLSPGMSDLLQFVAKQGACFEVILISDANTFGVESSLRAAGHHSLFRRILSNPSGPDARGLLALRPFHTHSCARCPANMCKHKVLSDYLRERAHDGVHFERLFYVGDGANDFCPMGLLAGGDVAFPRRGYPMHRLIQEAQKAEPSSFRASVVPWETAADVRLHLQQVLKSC
HSF-1 act – increases HSF-1 driven luciferase reporter signal; NIH3T3-HGL HSF-1 luciferase reporter, MG132, 8 h; 100% = twice DMSO control signal; activation, % at 9 µM; 1.7% of 300,000 active;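 active means mean replicate activation of at least 50% with a set share of replicates each reaching 50%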;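 further: 0% = median of the neutral control wells and 100% = twice that signal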
Starred values were filed as active, the others as inactive; i = inactive; . = no result shown. Compounds with a hit are over-represented: about 4.9% of the library has one in this group of screens.

SMILES	CHT PAM	Lipid droplet	HSF1 inhib	CHT inh	PHOSPHO1 inh	HSF-1 act
CC1Cc2ccccc2N1C(=O)c1ccc2snnc2c1 (configuration not stated)	i	.	.	i	-22	.
CCN(c1ccccc1)S(=O)(=O)c1cc(C(=O)Nc2ccc(F)c(F)c2)ccc1F	i	-7	7	i	7	-1
N#Cc1cccn1-c1nccs1	i	-7	-86*	i	32	-89
COc1ccc(N/C=C2\C(=O)CCc3c2oc2cc(Cl)c(O)c(Cl)c32)cc1	i	17	41	i	21	62*
COc1ccc(N=Nc2nc3cc(Br)c(Br)cc3n2C)c(OC)c1	i	30	.	i	72*	.
O=c1cc(N2CCCCC2)c(-c2ccccc2)n[nH]1	i	-21	-1	i	28	4
S=C(Nc1ccc2nc(-c3ccccn3)c(-c3ccccn3)nc2c1)N1CCCCC1	.	-4	.	.	87*	.
OCCC1CN(CC2CCCCC2)CCN1CC1CCCCC1 (configuration not stated)	i	-1	-1	i	-10	6
CCOC(=O)c1c(S(=O)(=O)N(C)Cc2ccco2)c(C)n(C)c1C	i	-10	-13	i	54	-6
O=C(CSc1nnc(-c2ccco2)n1Cc1ccco1)Nc1ccccc1	i	.	-6	i	18	0
CCOc1cc(/C=C2/SC(=S)N(CC3CCCO3)C2=O)ccc1O (configuration not stated)	i	-34	28	i	35	73*
S=C(N/N=C1\CCc2ccccc21)NC1CCCCC1	i	6	-55*	i	8	-64
CCc1ccccc1NC(=O)Cn1c(=O)n(-c2ccc(CC(=O)NCC3CCCO3)cc2)c(=O)c2ccccc21 (configuration not stated)	i	-12	2	i	40	1
COCCNC(=O)C(C)N(c1ccc(OC)cc1)S(C)(=O)=O (configuration not stated)	i	0	-4	i	31	24
COc1cccc(C(=O)COC(=O)C(C)N2C(=O)c3ccccc3C2=O)c1 (configuration not stated)	i	.	6	i	6	-10
Cc1noc(C)c1CSc1nnc2n(-c3ccccc3)c(=O)c3ccccc3n12	i	.	3	i	.	0
N=c1n(Cc2ccccc2)c2ccccc2n1CC(O)COc1ccc(Cl)cc1Cl (configuration not stated)	.	-43	-2	.	-15	12
CC1(C)CC(=O)C(C(c2cccnc2)C2C(=O)CC(C)(C)CC2=O)C(=O)C1	i	.	-90*	i	-30	-92
COCCCNC(=O)CNC(=O)c1cn(-c2ccccc2OC)c(=O)c2ccccc12	i	1	3	i	16	4
O=[N+]([O-])c1ccccc1OCc1nc(-c2cccs2)no1	i	3	27	i	1	82*
CC(=O)N1CCN(C(=S)c2ccc(-c3ccc(Cl)cc3)o2)CC1	i	.	12	i	74*	-7
COc1ccc(-n2c(COc3ccc(C)cc3)nnc2SCc2ccc(C#N)cc2)cc1	i	.	10	i	73*	19
CCCOc1ccc(N2C(=O)CC(N(CCc3ccc(OC)cc3)C(=O)/C=C/C(=O)O)C2=O)cc1 (configuration not stated)	i	17	1	i	37	-3
O=C(Nc1ccccc1-c1nc2ccccc2s1)c1cccnc1	i	23	-47	i	0	-59
Cc1ccc(NC(=O)Cn2ncc3c([nH]c4ccccc43)c2=O)cc1Cl	i	5	-6	i	63*	-7
Fc1ccccc1-c1nc2nc3ccccc3nc2n1CC1CCCO1 (configuration not stated)	i	2	21	i	28	63*
Cc1ccc([N+](=O)[O-])c(OCc2ncc(Cl)n2C)c1	i	-12	8	i	11	19
O=C(Nc1cccc(Cl)c1)C1CCCN(S(=O)(=O)c2ccc(F)cc2)C1 (configuration not stated)	i	14	44	i	5	89*
O=C(CN1CCN(Cc2ccccc2)CC1)c1c[nH]c2ccccc12	i	.	1	i	80*	1
